Results from ChEMBL document CHEMBL2321851, “Synthesis and biological evaluation of novel coumarin-pyrazoline hybrids endowed with phenylsulfonyl moiety as antitumor agents” (Eur J Med Chem, 2013).
Activity calls are given as the source filed them.

Assays:
Type in all cases: functional, cell-based
[1] = system: COLO 205; experiment: Growth inhibition of human COLO205 cells at 10 uM after 48 hrs by sulforhodamine B assay
Outline: (§1)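 Single-dose primary screen at 10^-5 M across the ~60-line panel grown in RPMI 1640 with 5% FBS and 2 mM glutamine, 48 h exposure at 37 °C. Cells TCA-fixed and SRB-stained, absorbance at 515 nm. Output is percent growth of treated versus untreated control cells.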

[2] = system: M14; experiment: Growth inhibition of human M14 cells at 10 uM after 48 hrs by sulforhodamine B assay; outline: as §1
[3] = system: SNB-19; experiment: Growth inhibition of human SNB19 cells at 10 uM after 48 hrs by sulforhodamine B assay
Outline: (§2)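 NCI-60 one-dose primary screen at 10^-5 M. Cells grown in RPMI 1640 with 5% FBS and 2 mM L-glutamine and plated by doubling time. Preincubated 24 h at 37 °C under 5% CO2. Drug exposure 48 h. Cells fixed with cold TCA and stained with 0.4% SRB; absorbance read at 515 nm. Reported as percent growth of treated versus untreated control.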

[4] = system: CCRF-CEM; experiment: Growth inhibition of human CCRF-CEM cells at 10 uM after 48 hrs by sulforhodamine B assay; outline: as §1
[5] = system: HOP-62; experiment: Growth inhibition of human HOP62 cells at 10 uM after 48 hrs by sulforhodamine B assay; outline: as §1
[6] = system: MOLT-4; experiment: Growth inhibition of human MOLT4 cells at 10 uM after 48 hrs by sulforhodamine B assay; outline: as §2
[7] = system: MDA-MB-231; experiment: Growth inhibition of human MDA-MB-231 cells at 10 uM after 48 hrs by sulforhodamine B assay; outline: as §1
[8] = system: SW-620; experiment: Growth inhibition of human SW620 cells at 10 uM after 48 hrs by sulforhodamine B assay
Outline: (§3)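 NCI-60 one-dose primary screen at 10^-5 M. Cells were grown in RPMI 1640 with 5% FBS and 2 mM L-glutamine and plated at 5,000–40,000 cells/well depending on doubling time. After 24 h preincubation at 37 °C in 5% CO2, drug was added for 48 h. Cells were fixed with TCA and stained with SRB, and absorbance was read at 515 nm. Values are growth percent versus untreated control.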

[9] = system: HCC 2998; experiment: Growth inhibition of human HCC2998 cells at 10 uM after 48 hrs by sulforhodamine B assay; outline: as §1
[10] = system: UACC-62; experiment: Growth inhibition of human UACC62 cells at 10 uM after 48 hrs by sulforhodamine B assay; outline: as §3

Measured: growth inhibition (GI)

COc1ccc2ccc(=O)oc2c1C1=NN(S(=O)(=O)c2ccccc2)C(c2ccc(SC)cc2)C1 (stereo not given)
inactive: [1] | [2] | [3] | [4] | [5] | [6] | [7] | [8] | [9] | [10]

COc1ccc2ccc(=O)oc2c1C1=NN(S(=O)(=O)c2ccccc2)C(c2cccs2)C1 (stereo not given)
inactive: [1] | [2] | [3] | [4] | [5] | [6] | [7] | [8] | [9] | [10]

COc1ccc2ccc(=O)oc2c1C1=NN(c2ccc(S(N)(=O)=O)cc2)C(c2ccc(C)o2)C1 (stereo not given)
inactive: [1] | [2] | [3] | [4] | [5] | [6] | [7] | [8] | [9] | [10]

COc1ccc2ccc(=O)oc2c1C1=NN(S(=O)(=O)c2ccccc2)C(c2ccc(C)o2)C1 (stereo not given)
inactive: [1] | [2] | [3] | [4] | [5] | [6] | [7] | [8] | [9] | [10]
